Published values pooled from the literature.
Protocols differ between the studies behind these lines.
Cell line: MIA PaCa-2
Observed: cell growth or viability

Compound | assay | setting | quantity | result
O=C1C(Cl)=C(NCCCN2CCCCC2)C(=O)c2ccccc21 | MTT |  | IC50 | 4.75 µM
CCOc1ccc2[nH]cc(C(=O)C(C#N)=Cc3cn(C)c4ccccc34)c2c1 | MTT | 48 h | IC50 | 1.35 µM
Cc1sc2c(c1C)C(c1ccc(Cl)cc1)=N[C@@H](CC(=O)NCCCCNC(=O)COc1cccc3c1C(=O)N(C1CCC(=O)NC1=O)C3=O)c1nnc(C)n1-2 (some centres unmarked) | CCK-8 | 72 h | IC50 | > 10 µM
CC(=O)N1CCC(Nc2cc(C(=O)NC[C@H](O)CN3CCc4ccccc4C3)ncn2)CC1 | CCK-8 | 72 h | IC50 | > 100 µM
Cc1cc(=O)oc2cc(OCCCCSC#N)ccc12 | SRB |  | GI50 | 6.3 µM
O=C1C(Cl)=C(NCCN2CCOCC2)C(=O)c2ccccc21 | MTT |  | IC50 | 19.7 µM
CC1=CC(=O)C(C(C)C)=CC1=O | SRB | 48 h | IC50 | 33.2 µM
CCCOc1ccc2[nH]cc(C(=O)C(C#N)=Cc3cn(CC)c4ccccc34)c2c1 | MTT | 48 h | IC50 | 5.3 µM
N#CSCc1cc(=O)oc2cc(O)ccc12 | SRB |  | GI50 | 5.3 µM
COc1ccc2c(C(=O)C(C#N)=Cc3cn(C)c4ccccc34)c[nH]c2c1 | MTT | 48 h | IC50 | > 40 µM
CNC(=O)c1ccccc1Nc1cc(Nc2ccc(N3CCOCC3)cc2OC)ncc1C(F)(F)F | MTT | 48 h | IC50 | 1.77 µM
